Screening results deposited in PubChem BioAssay by several laboratories.
CHT allo act = allosteric activators of human choline transporter CHT | 310,000 compounds, 0.49% hits | Q9GZV3 | B-score at 10 µM | CHT-expressing cells, membrane potential dye, choline EC20; stronger effect = higher value; LV-AA mutant CHT in HEK293 cells;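 active means initial fluorescence not abnormally high and integrated response B-score, plate-corrected, over 3 SD above library mean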
CHT inh = human CHT choline transport inhibition; 310,000 compounds, 0.86% hits; B-score at 10 µM; Q9GZV3; CHT-expressing cells, membrane potential dye, choline response; stronger effect = lower value;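 active means B-score over 3 SD under the library average, and starting fluorescence ratio not unusually high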;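 further: choline stimulus applied at its EC90 after an EC20 pre-addition; B-score computed on integrated fluorescence ratio after choline addition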
Rad51 HR inh = blocks human Rad51 in homologous recombination. 200,000 compounds, 0.085% hits. inhibition, % at 10 µM. hRad51 DNA strand exchange, fluorescence dequenching. Q06609;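 active means inhibition above 40% at the single screening dose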;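 further: 0% = DMSO control wells and 100% = blanks with heterologous ssDNA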
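System: human Rad51 nucleoprotein filaments preassembled on unlabelled ssDNA. Reagent: labelled 47-mer dsDNA for strand exchange. Schedule: 30-min compound preincubation and 15-min exchange, both room temperature. Measured by: FRET fluorescence dequenching, excitation 485 nm, emission 520 nm. Read-out: Fluorescence-based percent inhibition, control- and blank-normalised. Benchmarks: plate controls and plate blanks.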
KCC2 mod = KCC2 (human) Cl- transport modulation; 190,000 compounds, 2.2% hits; KCC2 cells, thallium flux FluoZin-2 fluorescence; Q9H2X9; B-score of Tl+ flux slope (higher = more flux/activation; lower = inhibition) at 10 µM;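 active means thallium flux slope and its plate-corrected score both differing from the plate sample mean at a set confidence after two filtering rounds, in either direction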;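 further: slope of fluorescence scaled to starting intensity during 10 to 20 s after thallium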
Target sequence (Q9H2X9 whole entry, looked up): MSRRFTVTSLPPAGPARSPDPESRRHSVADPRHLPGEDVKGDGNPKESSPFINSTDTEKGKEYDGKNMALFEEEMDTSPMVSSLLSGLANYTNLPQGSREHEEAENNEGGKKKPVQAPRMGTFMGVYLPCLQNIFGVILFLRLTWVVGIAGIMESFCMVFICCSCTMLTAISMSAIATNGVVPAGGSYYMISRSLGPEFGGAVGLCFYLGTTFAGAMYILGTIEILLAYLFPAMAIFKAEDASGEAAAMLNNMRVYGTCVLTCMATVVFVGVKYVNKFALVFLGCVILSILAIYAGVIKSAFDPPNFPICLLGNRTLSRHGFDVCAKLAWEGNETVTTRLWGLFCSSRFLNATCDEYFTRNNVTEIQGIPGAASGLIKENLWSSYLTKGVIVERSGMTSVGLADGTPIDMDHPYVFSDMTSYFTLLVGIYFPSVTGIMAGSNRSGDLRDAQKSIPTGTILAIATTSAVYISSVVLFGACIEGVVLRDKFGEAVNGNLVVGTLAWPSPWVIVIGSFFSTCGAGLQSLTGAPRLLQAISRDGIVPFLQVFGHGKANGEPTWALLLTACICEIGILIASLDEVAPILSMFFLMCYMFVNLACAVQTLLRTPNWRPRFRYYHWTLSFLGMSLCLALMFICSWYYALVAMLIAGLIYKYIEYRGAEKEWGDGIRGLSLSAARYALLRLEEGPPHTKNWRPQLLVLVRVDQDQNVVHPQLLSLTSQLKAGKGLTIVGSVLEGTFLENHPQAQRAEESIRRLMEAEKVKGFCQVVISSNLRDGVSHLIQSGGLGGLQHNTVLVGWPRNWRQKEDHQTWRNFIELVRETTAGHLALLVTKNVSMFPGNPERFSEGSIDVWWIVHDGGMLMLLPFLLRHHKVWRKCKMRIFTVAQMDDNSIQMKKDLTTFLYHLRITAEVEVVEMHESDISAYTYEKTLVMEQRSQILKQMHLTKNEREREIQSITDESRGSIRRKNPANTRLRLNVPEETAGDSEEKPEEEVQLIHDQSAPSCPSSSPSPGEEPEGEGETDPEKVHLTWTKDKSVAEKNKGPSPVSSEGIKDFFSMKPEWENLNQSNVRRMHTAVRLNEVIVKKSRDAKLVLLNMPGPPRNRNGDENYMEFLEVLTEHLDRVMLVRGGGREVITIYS
KCC2 sec1 = KCC2 (human) modulation, secondary assay; shares compounds with KCC2 mod; HEK293-KCC2, thallium flux, FluoZin2 fluorescence; stronger effect = higher value; normalised thallium flux (F/F0 slope) at 10 µM; 3,700 compounds, 15% hits;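 active means thallium flux slope above the same plate's solvent-only control mean plus 3 SD; inconclusive means the two replicate wells disagree; inactive means no significant difference from solvent-only control wells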
KCC2 bumet counter = thallium flux despite bumetanide block in KCC2 cells, secondary assay 3; HEK293-KCC2 + bumetanide/ouabain, thallium flux FluoZin2; stronger effect = higher value; shares compounds with KCC2 mod; 3,700 compounds, 49% hits; normalized thallium flux at 10 µM;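 active means thallium entry rate above the same plate's blocked-transporter control wells by more than 3 SD; inconclusive means the two repeat wells disagree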;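 further: raw slope of fluorescence over initial fluorescence between 10 and 20 s after thallium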
KCC2 sec2 = confirmation of human KCC2 transport modulators; shares compounds with KCC2 mod; HEK293-KCC2, thallium flux FluoZin2 fluorescence; actives lie on both sides; F/F0 rise rate, 10–20 s post-thallium; normalized thallium flux at 10 µM; 3,700 compounds, 23% hits; AID 1715;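 active means thallium flux slope more than 3 SD above or below the plate's solvent-only control mean, mostly below; inconclusive means the two repeat wells disagreed; inactive means no significant shift from solvent-only controls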;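 further: raw slope with 0.1% DMSO as baseline and bumetanide as block control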
HEK293 Tl flux = counter-screen for KCC2 modulators: effect in parental HEK293 cells; shares compounds with KCC2 mod; thallium flux FluoZin2, ouabain; baseline-ratio fluorescence slope, 10–20 s after thallium; thallium flux rate (normalised fluorescence) at 10 µM; 3,700 compounds, 46% hits;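 active means thallium flux rate significantly above the same plate's solvent-only control wells, beyond their mean plus 3 SD; inconclusive means the two replicate wells gave conflicting results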
KCC2 ouabain = KCC2 (human) modulation, ouabain retest | 3,700 compounds, 48% hits | raw Tl+ flux slope (below DMSO = inhibition, above = activation) at 10 µM | shares compounds with KCC2 mod | HEK293-KCC2, thallium flux FluoZin2 fluorescence; bidirectional: low = inhibitor, high = activator;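 active means thallium flux slope beyond 3 SD from same-plate DMSO control mean in most replicates, usually higher, sometimes lower; inconclusive means repeat tests gave conflicting results; inactive means no significant difference from controls in most replicates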;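 further: slope of initial-normalized fluorescence between seconds 10 and 20 after thallium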
HEK293 Tl flux2 = acts in parental HEK cells, second KCC2 counter-screen; shares compounds with KCC2 mod; HEK293 parental, thallium flux FluoZin-2 fluorescence slope; thallium flux slope at 10 µM; 3,700 compounds, 33% hits;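 active means thallium flux slope above the same plate's solvent-control mean plus 3 SD in both duplicate wells; inconclusive means duplicate wells that disagreed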;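 further: run without ouabain in cells lacking the KCC2 cotransporter; slope of fluorescence scaled to its starting value between 10 and 20 s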
* hit, by the source's call; i = inactive; ? = inconclusive; nt = no result given. This is a sample that favours compounds with a hit; in the whole collection about 2.6% have one here.

SMILES	CHT allo act	CHT inh	Rad51 HR inh	KCC2 mod	KCC2 sec1	KCC2 bumet counter	KCC2 sec2	HEK293 Tl flux	KCC2 ouabain	HEK293 Tl flux2
COc1ccc(NC(=O)c2ccc(COc3ccccc3)o2)cc1	i	i	4	-4.4*	0.0073	0.0048	0.029	0.0064	?	0.0098
CC(=O)C1=C(C)Nc2ncnn2C1c1cccc(OCc2ccccc2)c1 (stereo not drawn)	i	i	2	-3.4*	0.0079	0.006	0.032	0.0067	0.018*	0.01
CCOC(=O)C1CCN(C(=O)c2cccc(S(=O)(=O)N(C)C3CCCCC3)c2)CC1	i	i	nt	nt	nt	nt	nt	nt	nt	nt
CNc1cccc2c1C(=O)c1ccccc1C2=O	i	i	-13	-0.028	nt	nt	nt	nt	nt	nt
O=C(/C=C/c1cccc(Cl)c1)N1CCC(Cc2ccccc2)CC1	i	i	12	-4	nt	nt	nt	nt	nt	nt
Cc1cccn2c(=O)c(C=O)c(N3CCN(c4ccccc4)CC3)nc12	i	i	-21	-0.65	nt	nt	nt	nt	nt	nt
COc1cc(C(=O)NC(C)CCc2ccccc2)cc(OC)c1OC (stereo not drawn)	i	i	nt	nt	nt	nt	nt	nt	nt	nt
Cc1c(/C=N/NC(=O)c2ccccc2O)c2ccccn2c1C(=O)c1ccc(F)cc1	i	i	nt	-3.8*	0.018	?	0.03	0.0073	0.014	0.01
CCCOc1cccc(-c2cc(C(=O)NN)c3ccccc3n2)c1	i	i	20	22*	0.0065	0.0044	0.029	0.0073	0.019	0.0096
O=C(C1CCN(S(=O)(=O)c2cccc3nsnc23)CC1)N1CCc2ccccc2C1	i	i	nt	-6*	0.01	0.0068	0.023*	0.008	0.015*	0.011
CC(C)CNC(=O)C(=O)NCC1OCCCN1S(=O)(=O)c1cccs1 (stereo not drawn)	i	i	nt	nt	nt	nt	nt	nt	nt	nt
COc1ccccc1CCC(=O)Nc1ccc2c(c1)CN(Cc1ccc(CO)o1)CC2	i	i	nt	nt	nt	nt	nt	nt	nt	nt
Cc1ccc(C(=O)NNC(=O)CSc2nnc3c(n2)[nH]c2ccc(C)cc23)cc1	i	i	-4	5.4*	0.0065	0.0043	0.032	0.0073	0.018	0.011
N#Cc1nc(-c2ccco2)oc1N1CCC(Cc2ccccc2)CC1	i	i	0	nt	0.0067	0.0048	0.025*	0.007	?	0.011
CCC(CC)C1C(C#N)=C(N)Oc2n[nH]c(C)c21 (stereo not drawn)	i	i	-4	nt	0.011	0.0072	0.032	0.0036	0.016*	0.011
O=C(C[n+]1ccccc1)N/N=C/c1cc(Br)cc(Br)c1O	i	i	nt	nt	nt	nt	nt	nt	nt	nt
C/C(=N\NC(=S)NC1CCCCC1)c1c(F)cccc1F	i	i	-27	22*	0.014*	0.066*	0.028	0.021*	0.046*	0.011*
O=C(COc1cccc(Cl)c1)NNC(=S)Nc1ccccc1	i	i	0	2.6	nt	nt	nt	nt	nt	nt
O=C(NC(=S)NCCC1=CCCCC1)c1cccnc1	i	i	-4	14*	0.0098	0.036*	0.031	0.013*	?	0.011*
CCn1cc(C2=NC(C)CO2)c2ccccc21 (stereo not drawn)	i	i	11	0.012	nt	nt	nt	nt	nt	nt
Cc1ccc(NC(=O)C2CCN(S(=O)(=O)c3cccnc3)CC2)cc1C	i	i	nt	nt	nt	nt	nt	nt	nt	nt
Cc1ccc(C(=O)NC(=S)Nc2ccccc2N2CCCC2)cc1[N+](=O)[O-]	i	i	-3	5.5*	0.0076	0.042*	0.033	0.018*	0.04*	0.012*
O=C(CCS(=O)(=O)c1ccc(Br)s1)NC1CCCC1	i	i	-3	nt	0.0064	0.0049	0.03	0.008	0.019	0.011
